Laboratory results: PubChem BioAssay AID463104 (Sanford-Burnham Center for Chemical Genomics, 2010)
The campaign covered roughly 330,000 compounds. About 1,100 (0.33%) were called active. Only a selection was taken, and actives are over-represented in it overall. Unmarked numbers belong to inactive results.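 The calls were made as follows: active = versus positive control, 20 µM dose yields 30% or more activation; inactive = the rest.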

test: activators of adaptive XBP1 UPR arm, primary screen, cell-based, CHO-XBP1 luciferase reporter, luminescence, uHTS (AID 463104); conditions: IRE1-XBP1 UPR activation, at 20 µM, active compounds read high, percent of tunicamycin response, DMSO as zero;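 also: 100% = tunicamycin at 10 µg/mL and 0% = DMSO only wells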
Procedure, shortened: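 incubation = overnight seeding at 37 °C, 6 h compound treatment at 37 °C | assay system = CHO-XBP1 cells stably carrying IRE1-XBP1-driven luciferase reporter | input = 1000 cells per well | detection = luciferase luminescence | dosing = single point, 20 µM final compound, 1% DMSO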

Which activation does the source give for `CCCC(=O)Nc1ccc(C(=O)N/N=C/c2ccc[nH]2)cc1` here?
Its activation is -1.43%.

Which activation does the source give for `O=C(CCCCCn1c(=S)[nH]c2cc3c(cc2c1=O)OCO3)N1CCN(c2ccc(F)cc2)CC1` here?
The activation was 38.5% (active).

For `O=C(NC1CC1)c1ccc(-c2ccccc2)cc1`, which activation is on record?
The activation was 0.87%.

Which activation does the source give for `CN(C)C(=O)CCc1ccc2c3c([nH]c2c1)[C@]1(CCc2ccccc2)[C@@H](C(=O)N2CCCCC2)C[C@H](CC(=O)NCCC2=CCCCC2)C(=O)N1CC3` here?
Its activation is 37.8% (active).

Which activation does the source give for `COc1ccc2sc(N(CCCN(C)C)C(=O)c3ccc(S(=O)(=O)N(C)C4CCCCC4)cc3)nc2c1` here?
Its activation is 1.32%.

For `CCn1c2ccccc2c2cc(NC(=S)N3CCOCC3)ccc21`, which activation is on record?
Its activation is -1.32%.

Which activation does the source give for `COc1cc(NC(=O)c2[nH]cnc2C(N)=O)cc(C(=O)Nc2cccc(C(F)(F)F)c2)c1` here?
The activation was -2.27%.

Which activation does the source give for `Nc1nc(CC(=O)CSc2ccc(Cl)cc2)nc(Nc2ccc(F)cc2)n1` here?
The activation was 75% (active).

For `Cc1cc(NC(=O)CSc2nc3cc(Cl)ccc3c(=O)n2Cc2ccco2)no1`, which activation is on record?
The activation was 95.4% (active).

Which activation does the source give for `CCOC(=O)c1c(NC(=O)c2ccc(S(=O)(=O)N(C)CC3CCCO3)cc2)sc2c1CC(C)(C)NC2(C)C` (stereo not drawn) here?
Its activation is -6.05%.

Which activation does the source give for `O=C(C[C@H]1C/C=C\C[C@@H](NC(=O)OCC2c3ccccc3-c3ccccc32)C(=O)O[C@@H](c2ccccc2)CNC1=O)N[C@H](CO)Cc1ccccc1` here?
Its activation is 100% (active).

For `O=C(/C=C/c1ccc(N2CCOCC2)cc1)c1ccccc1`, which activation is on record?
The activation was 2.92%.

For `c1ccc(-c2csc(N3CCc4ccccc4C3)n2)cc1`, which activation is on record?
Its activation is 2.31%.

Which activation does the source give for `Cc1cccc(NC(=O)c2ccc(S(=O)(=O)N(C)c3ccccc3)cc2)n1` here?
The activation was -2.2%.

Which activation does the source give for `CCn1c(SCC(=O)NNC(=O)c2ccc(OC)cc2)nnc1C(C)C` here?
The activation was -2.62%.

With `COCCNC(=S)c1ccc(OC)cc1` as the compound, how does the activation read?
Its activation is -1.99%.

Which activation does the source give for `CC(Cc1cccs1)N(Cc1ccc(Cl)cc1)C(=O)c1ccncc1` (stereo not drawn) here?
Its activation is -2.77%.

For `C=CCn1c(SCc2ccccc2)nc2c1c(=O)[nH]c(=O)n2C`, which activation is on record?
The activation was 5.46%.

With `Cc1ccc(SCC(=O)NC(=O)NCc2ccco2)c(C)c1` as the compound, how does the activation read?
Its activation is 1.4%.

For `COC(=O)Cc1csc(/N=C/c2c(O)n(-c3cccc(C(F)(F)F)c3)c(=O)c3ccccc23)n1`, which activation is on record?
The activation was 46.3% (active).

Which activation does the source give for `O=S(=O)(/N=C(/Nc1ccccn1)c1ccccc1)c1ccc(Cl)cc1` here?
The activation was 0.4%.

With `CN(CC(=O)Nc1cccc(F)c1)C(=O)C1CSC2(C)CCC(=O)N12` (stereo not drawn) as the compound, how does the activation read?
Its activation is 2.87%.

Which activation does the source give for `CSc1ncc(Sc2ccccc2)c(C(=O)O)n1` here?
The activation was -3.45%.

Which activation does the source give for `CCOc1ccc(NS(=O)(=O)c2ccc(C(=O)NCC(c3ccccc3OC)N3CCCC3)cc2)cc1` (stereo not drawn) here?
The activation was -3.45%.

For `O=C(CNC(=O)c1cccnc1)N/N=C/c1cc(Br)c(O)c(Br)c1`, which activation is on record?
Its activation is -5.3%.

Which activation does the source give for `CCOC(=O)/C=C/c1ccc(C(F)(F)F)cc1S(=O)(=O)NC(C)(C)C` here?
The activation was 3.87%.

Which activation does the source give for `CCN1C(=O)N[C@@H](c2ccccc2)[C@H](C(C)=O)[C@H]1C` here?
Its activation is 34.5% (active).

With `N#Cc1ccccc1NC(=O)COc1c(Br)cc(Br)c2cccnc12` as the compound, how does the activation read?
The activation was 116% (active).

With `CC(=O)OCCN(CCCn1c(-c2ccncc2)nc2ccccc21)c1nc(-c2ccc(C)cc2)cs1` as the compound, how does the activation read?
Its activation is -1.12%.

For `COc1ccc(C2CC(=O)Nc3sc(=N)c4c(N)c(C#N)c(N)nc4c32)cc1OC` (stereo not drawn), which activation is on record?
Its activation is 2.45%.

For `N#CCC(=O)N/N=C/c1cn(Cc2ccc3ccccc3c2)c2ccccc12`, which activation is on record?
The activation was 77.3% (active).

For `Cc1ccc(CS(=O)(=O)CCC(=O)NCc2ccc(F)cc2)cc1`, which activation is on record?
Its activation is -1.62%.

Which activation does the source give for `CC1(C)Cc2ccccc2-c2nc(CN3CCOCC3)[nH]c(=O)c21` here?
The activation was 2.37%.

For `O=C(Nc1ccc(S(=O)(=O)N2CCc3ccccc3C2)cc1)c1ccccc1`, which activation is on record?
Its activation is -1.11%.

For `COc1ccc(C(=O)COC(=O)COc2ccc(C)c(C)c2)cc1`, which activation is on record?
Its activation is 0.09%.

Which activation does the source give for `COc1ccc(C(C)(C)C)cc1NC(=O)CCN1C(=O)C2CCCCC2C1=O` (stereo not drawn) here?
The activation was 0.21%.

With `O=c1c(Cl)c(NCc2ccc(F)cc2Cl)cnn1C12CC3CC(CC(C3)C1)C2` as the compound, how does the activation read?
Its activation is -1.62%.

With `Cc1nc2c(ncn2-c2ccccc2)c(=O)n1NC(=O)CN1CCCC1` as the compound, how does the activation read?
Its activation is 0.65%.

With `COC(=O)c1c(NC(=O)CN2CCN(S(=O)(=O)c3ccccc3[N+](=O)[O-])CC2)sc2c1CCC(C)C2` (stereo not drawn) as the compound, how does the activation read?
Its activation is -0.95%.

Which activation does the source give for `COCCNC(=O)c1ccc(Cn2c(SCC(=O)NCC3CCCO3)nc3ccc(Br)cc3c2=O)cc1` (stereo not drawn) here?
Its activation is -6.18%.

For `O=C(Nc1ccc2nc3n(c(=O)c2c1)CCCC3)c1ccc(Cl)nc1`, which activation is on record?
Its activation is 2.35%.

With `Cc1csc(NC(=O)C2CCCN2C(=O)OCC(C)C)n1` (stereo not drawn) as the compound, how does the activation read?
Its activation is -2.24%.

For `COc1ncnc2c1N=C1CC(C)(C)CC(N)=C1S2`, which activation is on record?
The activation was -0.91%.

With `COc1cccc(Cn2cc(/C=N/NC(=O)c3cc(O)cc(O)c3)c3ccccc32)c1` as the compound, how does the activation read?
The activation was -0.87%.

Which activation does the source give for `COc1cc(C(=O)NCC(c2ccco2)N2CCCC2)ccc1OCc1ccccc1` (stereo not drawn) here?
Its activation is -1.2%.

Which activation does the source give for `CCOC(=O)N1CCN(C(=O)Cn2cnc3ccccc3c2=O)CC1` here?
Its activation is -3.17%.

Which activation does the source give for `Nc1nc(COC(=O)CCC(=O)c2ccc(Cl)cc2)nc(Nc2ccccc2)n1` here?
The activation was 1.72%.

Which activation does the source give for `c1ccc2c(c1)C(=NC1CCCCC1)NC2=NC1CCCCC1` here?
Its activation is 3.14%.

For `Cc1ccc(Nc2nc(N)nc(CSc3nnc(C)s3)n2)cc1`, which activation is on record?
The activation was 3.11%.

With `CN(c1cccc(NC(=O)Nc2ccc(Cl)cc2)c1)S(C)(=O)=O` as the compound, how does the activation read?
The activation was 33.6% (active).

With `COc1ccccc1N=Cc1c(O)c2ccccc2oc1=O` as the compound, how does the activation read?
Its activation is 120% (active).

With `Cc1ccc(SC(CC(=O)c2ccc(C(C)(C)C)cc2)C(=O)O)cc1` (stereo not drawn) as the compound, how does the activation read?
Its activation is 0.27%.

Which activation does the source give for `CC1CCN(C(=O)COC(=O)c2cc(=O)[nH]c3ccccc23)CC1` here?
The activation was -0.76%.

For `O=C(NCCCN1CCCCC1)c1ccc2c(c1)NC(=O)C(N1CCOCC1)S2` (stereo not drawn), which activation is on record?
Its activation is -1.68%.

With `CC(=O)Nc1ccccc1Sc1ccc2c3c(cccc13)C(=O)N(c1ccc(C)cc1)C2=O` as the compound, how does the activation read?
The activation was 33.8% (active).

Which activation does the source give for `Cc1ccc(OCC(=O)Nc2ccc3oc(=O)ccc3c2)cc1C` here?
Its activation is -0.41%.

With `CCCCCC(=O)NC(=S)NNC(=O)c1ccc([N+](=O)[O-])cc1` as the compound, how does the activation read?
Its activation is 1.01%.

For `Nc1nc(NCC2CCCO2)nc(Nc2ccccc2F)c1[N+](=O)[O-]` (stereo not drawn), which activation is on record?
The activation was 1.61%.
